{"source": "PubChem BioAssay AID624038", "about": "(The Scripps Research Institute Molecular Screening Center, 2012)", "note": "About 1,100 (0.31%) of roughly 360,000 compounds were called active. The sample as a whole holds a higher share of actives than the screen did. Unmarked numbers belong to inactive results.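 How the source made its calls: active means activation above the run cutoff, the mean activation of all test compounds plus 3 SD (cut at about 18% in these data); inactive means the rest.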"}
{"biological_target": "Muscarinic acetylcholine receptor M5 (Homo sapiens) (UniProt P08912)", "sequence (P08912 whole entry, looked up)": "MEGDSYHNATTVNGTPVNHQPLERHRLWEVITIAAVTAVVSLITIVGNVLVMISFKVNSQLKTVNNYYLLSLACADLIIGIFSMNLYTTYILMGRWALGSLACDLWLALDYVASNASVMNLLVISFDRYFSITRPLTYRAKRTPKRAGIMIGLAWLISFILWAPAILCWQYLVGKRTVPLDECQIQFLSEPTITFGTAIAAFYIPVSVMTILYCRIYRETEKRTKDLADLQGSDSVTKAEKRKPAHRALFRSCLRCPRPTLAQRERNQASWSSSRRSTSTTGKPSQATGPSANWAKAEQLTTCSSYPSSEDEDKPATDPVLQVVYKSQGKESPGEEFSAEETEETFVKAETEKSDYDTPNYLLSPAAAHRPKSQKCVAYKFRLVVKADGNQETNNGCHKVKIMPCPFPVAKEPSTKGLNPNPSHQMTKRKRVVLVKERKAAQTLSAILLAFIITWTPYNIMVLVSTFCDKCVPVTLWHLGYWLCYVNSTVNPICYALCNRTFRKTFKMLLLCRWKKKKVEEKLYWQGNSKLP", "assay": "CHRM5 PAMs potentiating acetylcholine calcium signal – CHO-K1 cells, Fluo-8 calcium fluorescence, primary screen (AID 624038)", "conditions": "CHO-K1 hM5, Fluo-8 calcium, ACh EC20 PAM; at 3 µM; hits give high values; 0% = ACh EC20, 100% = ACh EC100", "procedure,_shortened": "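System – CHO-K1 hM5 cells · Compound – 3 µM, single dose · Incubation – compound preincubation 140 s before EC20 acetylcholine addition · Technique – Fluo-8 calcium fluorescence · Measure – Max/basal fluorescence ratio as % of EC20–EC100 ACh window · Benchmarks – low control EC20 acetylcholine (0%), high control EC100 acetylcholine (100%) · Replication – singlicate, one well per test compound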"}
{"smiles": "CC=C(C)C(=O)OC1CCN2CC=C(COC(=O)C(O)(C(C)OC)C(C)(C)O)C12", "note": "(stereo not given)", "activation": "19.2% (active)"}
{"smiles": "O=[N+]([O-])c1cnc2ccc3ccccc3c2c1", "activation": "3.69%"}
{"smiles": "COC(=O)CN(CCCl)P1(=O)OCCCN1CCCl", "note": "(stereo not given)", "activation": "-10.4%"}
{"smiles": "COc1ccc(-n2c(-c3ccccc3)nc3ccccc3c2=O)cc1", "activation": "14.8%"}
{"smiles": "CCOP(=S)(OCC)SCOC(=O)NCC(=O)OC", "activation": "0.05%"}
